Rows were chosen to be rich in hits. Some 3.4% of all compounds tested hit in one or more screens of this group.
GPR7 antagonist – blocks human GPR7 receptor signaling; GPR7-expressing cells, fluorescence antagonist assay; inhibition, % at 4.4 µM; 290,000 tested, 1.1% active; AID 1861; in the data active = inhibition above about 16%, passing the limit was not always enough;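 also: cells stimulated with the agonist NPW; 0% = agonist with vehicle and 100% = vehicle without agonist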
zfTRPN1 agonist – zebrafish TRPN1 (NompC) channel agonism. HEK293 zebrafish TRPN1-YFP, Fluo-8 calcium fluorescence; 100% = response to 87 µM carbachol. activation, % at 3 µM. 220,000 tested, 0.18% active. AID 1424;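 active = activation above its plate's cutoff, the mean activation of test wells on that plate plus 3 SD, cut at about 19% in these data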;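 also: 0% = DMSO alone and 100% = 87 µM carbachol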
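Material: zebrafish TRPN1-YFP in HEK293 cells. Doses: one dose of 3 µM, 0.3% DMSO. Incubation: dye 1 h 37 °C plus 30 min RT. Measured by: intracellular calcium fluorescence with Fluo-8.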
TAAR1 ag – agonists of human TAAR1. 360,000 tested, 0.99% active. Q96RJ0. CHO RD-HGA16 TAAR1, Fluo-8 calcium fluorescence; vehicle wells 0%, saturating PEA agonist 100%. activation, % at 3 µM;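 active = activation above the mean activation of all test compounds in the run plus 3 SD, cut at about 38% in these data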
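System: CHO RD-HGA16 cells carrying human TAAR1 plus Gα16; Incubation: 17-24 h seeding, 75 min 37 °C dye, 30 min RT; Measured by: Fluo-8 fluorescence, 5 s baseline then 140 s kinetic read; Control set: DMSO and PEA EC100; Replication: single well for each compound.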
TRPML3 ag – human mucolipin-3 channel agonism; Q8TDD5; HEK293 TRPML3-YFP, Fluo-8 calcium fluorescence; 100% = the carbachol control signal; activation, % at 3 µM; 220,000 tested, 0.29% active; AID 1448;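 active = activation above its plate's cutoff, the mean activation of the plate's test wells plus 3 SD, cut at about 12% in these data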;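 also: 0% = DMSO only wells and 100% = carbachol wells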
Target sequence (Q8TDD5 whole entry, looked up): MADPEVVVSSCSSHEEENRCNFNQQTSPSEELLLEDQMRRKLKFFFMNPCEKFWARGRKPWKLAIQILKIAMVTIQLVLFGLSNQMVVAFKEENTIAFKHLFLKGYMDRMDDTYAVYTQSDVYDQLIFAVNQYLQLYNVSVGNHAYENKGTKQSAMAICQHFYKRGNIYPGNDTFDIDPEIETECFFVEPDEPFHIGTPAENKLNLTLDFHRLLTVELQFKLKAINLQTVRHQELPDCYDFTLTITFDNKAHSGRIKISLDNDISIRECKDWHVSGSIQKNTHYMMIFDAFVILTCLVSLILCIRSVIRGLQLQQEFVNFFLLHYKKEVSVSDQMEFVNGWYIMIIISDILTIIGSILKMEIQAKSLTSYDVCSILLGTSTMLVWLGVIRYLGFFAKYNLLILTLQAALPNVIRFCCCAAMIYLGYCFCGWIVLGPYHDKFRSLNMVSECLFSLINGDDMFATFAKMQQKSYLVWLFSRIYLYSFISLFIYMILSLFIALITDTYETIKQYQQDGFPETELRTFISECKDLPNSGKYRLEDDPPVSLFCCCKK
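Material: TRPML3-YFP stable HEK293 cells | Dosing: One concentration, 3 µM nominal, 0.3% DMSO | Timing: 125 s total fluorescence read per well | Technique: Fluo-8 calcium dye fluorescence, ex 470-495, em 515-575 nm | Measure: Percent activation from peak-to-basal fluorescence ratio, scaled between DMSO and carbachol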
TAAR1 antag – antagonists of human TAAR1 | CHO RD-HGA16 TAAR1, Fluo-8 calcium fluorescence, antagonist | inhibition, % at 3 µM | 360,000 tested, 1.5% active | AID 624466;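 active = inhibition above a per-plate cutoff, the mean inhibition of test compounds on that plate plus 3 SD, cut at about 49% in these data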;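 also: 0% = DMSO plus EC80 beta-PEA response and 100% = DMSO alone without agonist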
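Test system – hTAAR1-expressing CHO RD-HGA16 cells, Gα16-coupled · Also added – β-PEA at EC80 concentration, post-compound challenge · Compound – 3 µM, single point · Incubation – dye loading 75 min at 37 °C, then 30 min room temperature · Measured by – Fluo-8 intracellular calcium dye fluorescence, real-time kinetic reads · Benchmarks – vehicle and agonist controls · Replicates – singlicate, one well per test compound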
LANA-H2A inh – blocks KSHV LANA binding to histone H2A/H2B; Q9QR71; cell-free LANA-H2A/H2B peptide, fluorescence polarization; inhibition, % (test concentration not listed); 320,000 tested, 0.6% active; AID 2629; in the data active = inhibition mostly above about 10%, no sharp cut-off; inactive = mostly below about 6.7%
TAAR1 ag confirm – human TAAR1 agonism, confirmed; shares compounds with TAAR1 ag; CHO RD-HGA16 TAAR1, Fluo-8 calcium fluorescence; scaled: DMSO 0%, maximal phenethylamine 100%; activation, % at 3 µM; 2,400 tested, 82% active; AID 651783;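 active = activation above a cutoff set at the run's mean compound activation plus 3 SD, cut at about 39% in these data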
Ga16 nonsel ag – counter-screen for TAAR1 agonists: nonselective agonists in parental cells. 2,400 tested, 50% active. activation, % at 3 µM. AID 651787. CHO-Ga16 parental, Fluo-8 calcium fluorescence; normalized to maximal ATP response, DMSO zero. shares compounds with TAAR1 ag;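 active = activation above the run cutoff, the mean activation over all tested wells plus 3 SD, cut at about 12% in these data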;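 also: 0% = DMSO wells and 100% = maximal ATP response on the peak over basal ratio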
TAAR1 desensitize – counter-screen for human TAAR1 agonists: agonists that desensitize TAAR1 | AID 651951 | CHO RD-HGA16 hTAAR1, Fluo-8 calcium, beta-PEA response inhibition | inhibition, % at 3 µM | 2,400 tested, 46% active | shares compounds with TAAR1 ag;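 active = inhibition above the run cutoff, the mean inhibition of all test compounds plus 3 SD, cut at about 49% in these data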;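 also: beta-PEA stimulus applied at its EC80; loss of beta-PEA calcium signal after compound pretreatment read as receptor desensitization; 0% = DMSO with beta-PEA at EC80 and 100% = DMSO alone without agonist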
Ga16 antag count – counter-screen for TAAR1 agonists: nonselective Ga16 antagonists; shares compounds with TAAR1 ag; CHO-Ga16 ATP-induced calcium, Fluo-8 fluorescence; inhibition, % at 3 µM; 2,400 tested, 39% active;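 active = inhibition above the plate's mean compound inhibition plus 3 SD, computed per plate, cut at about 22% in these data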;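 also: 0% = EC80 ATP with DMSO and 100% = DMSO wells without ATP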
Starred values were filed as active, the others as inactive.

`O=C(NCCC1=CCCCC1)c1ccc(Cl)c(S(=O)(=O)N2CCOCC2)c1` gave GPR7 antagonist -2.0, zfTRPN1 agonist 10.7, TAAR1 ag 25.0, TRPML3 ag 3.1, TAAR1 antag -2.7 and LANA-H2A inh -5.7.
COc1cccc(C2C(C(=O)c3sc(C)nc3C)=C(O)C(=O)N2CCN2CCOCC2)c1OC (centres undefined) was read as GPR7 antagonist -12.2, zfTRPN1 agonist 2.2, TAAR1 ag -1.5, TRPML3 ag 0.8, TAAR1 antag 11.4 and LANA-H2A inh -5.8.
Screening CCN(CC)c1ccc(/C=C2\C(=O)c3ccc(C(=O)O)cc3C2=O)cc1 returned GPR7 antagonist 7.5, zfTRPN1 agonist 68.7*, TAAR1 ag 124.8*, TRPML3 ag 23.5*, TAAR1 antag 85.6*, LANA-H2A inh -8.5, TAAR1 ag confirm 143.9*, Ga16 nonsel ag 162.6*, TAAR1 desensitize 89.0* and Ga16 antag count 92.0*.
For Cc1c(NCc2cc(Cl)ccc2O)c(=O)n(-c2ccccc2)n1C the results were GPR7 antagonist 4.5, zfTRPN1 agonist -1.6, TAAR1 ag 49.7*, TRPML3 ag -1.0, TAAR1 antag 25.5, LANA-H2A inh -0.3, TAAR1 ag confirm 25.0, Ga16 nonsel ag 6.4, TAAR1 desensitize 23.7 and Ga16 antag count 13.0.
Cc1cccc(-n2c(C)c(C)c3c(N)ncnc32)c1 was read as GPR7 antagonist -9.5, TAAR1 ag -0.6, TAAR1 antag 2.2 and LANA-H2A inh -3.9.
`COc1ccccc1CCNS(=O)(=O)CCNC(=O)c1ccc2c(c1)OCO2` gave TAAR1 ag 74.0*, TAAR1 antag 40.2, LANA-H2A inh 2.2, TAAR1 ag confirm 90.8*, Ga16 nonsel ag 2.3, TAAR1 desensitize 73.3* and Ga16 antag count 14.8.
For Cc1ccc(N2C(=O)[C@@H]3[C@H](C2=O)[C@H]2C=CC=NN2[C@@H]3C(=O)Nc2ccccc2)cc1 the results were GPR7 antagonist -12.6, zfTRPN1 agonist -0.3, TAAR1 ag 0.9, TRPML3 ag 0.3, TAAR1 antag -6.8 and LANA-H2A inh -3.3.
`COc1cc(CNc2ncnc3c2ncn3[C@H]2CN(Cc3ccncc3)C[C@@H](CO)O2)cc(OC)c1OC` gave TAAR1 ag 0.5 and TAAR1 antag 4.9.
Screening O=C(Nc1nnc(-c2ccccc2Cl)o1)c1nc2ccccc2s1 returned GPR7 antagonist -4.0, zfTRPN1 agonist 89.2*, TAAR1 ag 134.0*, TRPML3 ag 95.1*, TAAR1 antag 73.7*, LANA-H2A inh 2.0, TAAR1 ag confirm 113.1*, Ga16 nonsel ag 81.1*, TAAR1 desensitize 63.8* and Ga16 antag count 36.1*.
For CN(C)/C=C1\C=C2C(=O)c3ccccc3N2C1=O the results were GPR7 antagonist 6.2, zfTRPN1 agonist 729.2*, TAAR1 ag 413.1*, TRPML3 ag 357.4*, TAAR1 antag 87.0*, LANA-H2A inh 150.4*, TAAR1 ag confirm active, Ga16 nonsel ag active, TAAR1 desensitize 104.4* and Ga16 antag count 93.7*.
CCN(CC)S(=O)(=O)c1ccc(C(=O)NCCSc2c[nH]c3ccccc23)cc1 was read as GPR7 antagonist -5.1, zfTRPN1 agonist 0.0, TAAR1 ag 54.9*, TRPML3 ag -0.6, TAAR1 antag 86.4*, LANA-H2A inh -3.2, TAAR1 ag confirm 1.1, Ga16 nonsel ag 3.3, TAAR1 desensitize 16.3 and Ga16 antag count 16.6.
`O=S1(=O)N[C@H](c2ccccc2)COc2cc(Br)ccc21` gave TAAR1 ag -0.4 and TAAR1 antag 14.0.
Screening Cc1nn(C)c(Cl)c1/C=N/OC(=O)c1ccc(F)cc1 returned GPR7 antagonist -14.0, zfTRPN1 agonist -0.5, TAAR1 ag 88.0*, TRPML3 ag 0.1, TAAR1 antag 11.4, LANA-H2A inh -1.3, TAAR1 ag confirm 3.0, Ga16 nonsel ag 1.6, TAAR1 desensitize 2.9 and Ga16 antag count 9.8.
`C[C@H](O)[C@@H]1C(=O)N2CCc3c([nH]c4c(-c5ccccc5)cccc34)[C@@H]2C[C@@H]1N(C)C(=O)/C=C/c1ccccc1` gave TAAR1 ag 3.0 and TAAR1 antag -0.6.
For CC(C)[C@H](NC(=O)c1ccc(Cl)c(Cl)c1)C(=O)N1CCC[C@H]1C(=O)NCCc1ccccc1Cl the results were TAAR1 ag 53.4*, TAAR1 antag 80.0*, TAAR1 ag confirm 81.8*, Ga16 nonsel ag 0.1, TAAR1 desensitize 97.5* and Ga16 antag count 2.0.
`CCCC(C(=O)Nc1ccc(S(=O)(=O)N2CCOCC2)cc1)c1ccccc1` (centres undefined) gave TAAR1 ag 95.8*, TAAR1 antag 57.0*, LANA-H2A inh 3.4, TAAR1 ag confirm 85.5*, Ga16 nonsel ag 45.6*, TAAR1 desensitize 68.7* and Ga16 antag count 34.5*.
For O=C1CCc2cc(S(=O)(=O)NCCc3ccccc3)cc3c2N1CC3 the results were TAAR1 ag 35.4, TAAR1 antag -3.9 and LANA-H2A inh 1.9.
For COC(=O)c1ccc(CSc2nnc(NC(C)C)s2)o1 the results were GPR7 antagonist -3.7, zfTRPN1 agonist 0.4, TAAR1 ag 3.2, TRPML3 ag -0.1, TAAR1 antag 9.8 and LANA-H2A inh -1.4.
For COc1ccc2nc(N3CCN(C(=O)C4COc5ccccc5O4)CC3)sc2c1 (centres undefined) the results were TAAR1 ag 9.2, TAAR1 antag 31.9 and LANA-H2A inh 3.6.
`COc1ccc(Nc2nc(N3CCCC3)c3ccccc3n2)cc1` gave GPR7 antagonist 2.1, zfTRPN1 agonist -1.5, TAAR1 ag 67.1*, TRPML3 ag 0.5, TAAR1 antag 48.2, LANA-H2A inh -2.0, TAAR1 ag confirm 89.4*, Ga16 nonsel ag 9.4, TAAR1 desensitize 86.3* and Ga16 antag count 18.7.

Source: PubChem (several laboratories)
